Laboratory results taken from paper PMC2957851 (ACS Chemical Neuroscience, 2010).
Entries after “also recorded” stand apart in the source; their conditions may differ.

How the values were obtained:
[1] = test system: rmGlu5; conditions: CHO or HEK293 cells expressing rmGlu5; cited from earlier work
[2] = target: T1, rat mGlu5 (Rattus norvegicus, UniProt P31424); assay: Single-point PAM screen, potentiation of EC20 glutamate calcium response; format: cell-based; conditions: 1 μM test compound
In short: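 HEK293 cells stably expressing rat mGlu5 were plated at 30,000/well in glutamate/glutamine-free medium about 24 h ahead. Cells were loaded with 2 μM Fluo4-AM for 45 min at 37 °C in HBSS/HEPES/probenecid (pH 7.4). Vehicle or 1 μM test compound was added at 19 s, then glutamate at EC20 at 109 s. Fluorescence recorded for 160 s.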

[3] = target: T1, rat mGlu5; format: cell-based
In short: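 Rat mGlu5 HEK293 stable cells, plated at 30,000/well in glutamate/glutamine-free medium (dialysed FBS) ≥24 h. Loaded 45 min at 37 °C with 2 μM Fluo4-AM in HBSS, 20 mM HEPES, 2.5 mM probenecid, pH 7.4. Increasing test compound added at 19 s, EC20 glutamate at 109 s. Fluorescence read for 160 s. EC50 from curve fits.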

[4] = target: A809V/rmGlu5 (Rattus norvegicus, UniProt P31424, A809V); format: cell-based; conditions: VU0357121 at 1 μM; transiently transfected HEK293
A809V/rmGlu5, sequence (P31424 21-1203 A809V): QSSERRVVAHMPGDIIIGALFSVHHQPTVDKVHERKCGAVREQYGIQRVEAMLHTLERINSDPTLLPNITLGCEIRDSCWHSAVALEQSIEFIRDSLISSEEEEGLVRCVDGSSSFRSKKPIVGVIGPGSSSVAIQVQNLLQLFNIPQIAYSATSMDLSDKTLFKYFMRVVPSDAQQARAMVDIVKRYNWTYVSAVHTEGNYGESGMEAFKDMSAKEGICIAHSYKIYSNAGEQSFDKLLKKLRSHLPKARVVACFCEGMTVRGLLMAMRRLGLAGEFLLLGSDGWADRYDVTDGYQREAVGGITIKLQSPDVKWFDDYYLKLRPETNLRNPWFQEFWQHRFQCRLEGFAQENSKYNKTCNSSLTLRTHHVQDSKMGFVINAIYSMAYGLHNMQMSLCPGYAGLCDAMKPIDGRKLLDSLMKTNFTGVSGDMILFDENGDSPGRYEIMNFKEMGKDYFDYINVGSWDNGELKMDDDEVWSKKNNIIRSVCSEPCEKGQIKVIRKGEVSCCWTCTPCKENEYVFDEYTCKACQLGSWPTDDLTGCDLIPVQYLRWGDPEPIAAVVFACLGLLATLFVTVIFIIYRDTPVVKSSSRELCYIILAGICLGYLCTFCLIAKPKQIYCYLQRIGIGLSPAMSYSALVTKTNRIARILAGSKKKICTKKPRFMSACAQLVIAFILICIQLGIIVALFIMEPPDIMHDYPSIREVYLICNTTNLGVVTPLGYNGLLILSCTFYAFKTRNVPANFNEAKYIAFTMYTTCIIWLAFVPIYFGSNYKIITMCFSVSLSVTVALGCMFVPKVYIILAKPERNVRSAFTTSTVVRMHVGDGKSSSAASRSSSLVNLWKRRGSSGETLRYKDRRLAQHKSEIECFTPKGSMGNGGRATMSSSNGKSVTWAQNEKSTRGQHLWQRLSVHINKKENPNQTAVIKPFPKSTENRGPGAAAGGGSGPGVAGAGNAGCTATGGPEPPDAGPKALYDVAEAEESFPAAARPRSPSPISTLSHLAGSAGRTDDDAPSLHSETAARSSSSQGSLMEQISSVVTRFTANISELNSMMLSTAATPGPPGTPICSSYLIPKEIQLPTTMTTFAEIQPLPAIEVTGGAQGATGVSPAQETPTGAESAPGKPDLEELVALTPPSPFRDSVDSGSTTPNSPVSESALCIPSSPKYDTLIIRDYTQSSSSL
In short: (§1)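 HEK293 cells were transiently transfected with mutant rat mGlu5 cDNA using FuGENE 6, plated the next day and assayed the following day. Cells were Fluo4-AM loaded in HBSS/HEPES/probenecid at pH 7.4. Vehicle or a fixed 1 μM PAM was added, then increasing glutamate. Calcium fluorescence was read for 160 s. Glutamate concentration–response curves were fitted by nonlinear regression to compare EC50 values.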

[5] = target: F585I/rmGlu5 (Rattus norvegicus, UniProt P31424, F585I); format: cell-based; conditions: VU0357121 at 1 μM; transiently transfected HEK293
F585I/rmGlu5, sequence (P31424 21-1203 F585I): as the sequence (P31424 21-1203 A809V) above, with F565I, V789A counted along it
In short: as §1

[6] = target: T1, rat mGlu5; assay: Antagonist; format: cell-based; conditions: 10 μM test compound
In short: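 HEK293 cells stably expressing rat mGlu5 were plated in glutamate/glutamine-free medium 24 h ahead. Cells were loaded with 2 μM Fluo4-AM in HBSS with 2.5 mM probenecid and 20 mM HEPES, pH 7.4, for 45 min at 37 °C. Vehicle or 10 μM test compound went in at 19 s, then ~EC80 glutamate at 109 s. Fluorescence was read for 160 s and normalized to the 100 μM glutamate maximum. Three experiments were run in triplicate, mean ± SEM.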

[7] = target: rat mGlu2 (Rattus norvegicus, UniProt P31421); assay: Selectivity fold-shift, GIRK thallium flux in HEK/GIRK cells; format: cell-based; conditions: 30 μM test compound
In short: (§2)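 HEK cell lines expressing GIRK plus rat mGlu2, 3, 4, 7 or 8 or human mGlu6 were plated overnight at 37 °C. Cells were loaded with 1 μM Fluozin2-AM for 1 h at room temperature. Vehicle or 30 μM test compound was added, then varying glutamate 2.5 min later in thallium buffer (12 mM thallium sulfate). Glutamate curves were fitted by nonlinear regression. Three experiments were run in duplicate or triplicate, mean ± SEM.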

[8] = target: rat mGlu8 (Rattus norvegicus, UniProt P70579); assay: as above; format: cell-based; conditions: 30 μM test compound
In short: as §2

[9] = target: rat mGlu4 (Rattus norvegicus, UniProt P31423); assay: as above; format: cell-based; conditions: 30 μM test compound
rat mGlu4, sequence (P31423 33-912): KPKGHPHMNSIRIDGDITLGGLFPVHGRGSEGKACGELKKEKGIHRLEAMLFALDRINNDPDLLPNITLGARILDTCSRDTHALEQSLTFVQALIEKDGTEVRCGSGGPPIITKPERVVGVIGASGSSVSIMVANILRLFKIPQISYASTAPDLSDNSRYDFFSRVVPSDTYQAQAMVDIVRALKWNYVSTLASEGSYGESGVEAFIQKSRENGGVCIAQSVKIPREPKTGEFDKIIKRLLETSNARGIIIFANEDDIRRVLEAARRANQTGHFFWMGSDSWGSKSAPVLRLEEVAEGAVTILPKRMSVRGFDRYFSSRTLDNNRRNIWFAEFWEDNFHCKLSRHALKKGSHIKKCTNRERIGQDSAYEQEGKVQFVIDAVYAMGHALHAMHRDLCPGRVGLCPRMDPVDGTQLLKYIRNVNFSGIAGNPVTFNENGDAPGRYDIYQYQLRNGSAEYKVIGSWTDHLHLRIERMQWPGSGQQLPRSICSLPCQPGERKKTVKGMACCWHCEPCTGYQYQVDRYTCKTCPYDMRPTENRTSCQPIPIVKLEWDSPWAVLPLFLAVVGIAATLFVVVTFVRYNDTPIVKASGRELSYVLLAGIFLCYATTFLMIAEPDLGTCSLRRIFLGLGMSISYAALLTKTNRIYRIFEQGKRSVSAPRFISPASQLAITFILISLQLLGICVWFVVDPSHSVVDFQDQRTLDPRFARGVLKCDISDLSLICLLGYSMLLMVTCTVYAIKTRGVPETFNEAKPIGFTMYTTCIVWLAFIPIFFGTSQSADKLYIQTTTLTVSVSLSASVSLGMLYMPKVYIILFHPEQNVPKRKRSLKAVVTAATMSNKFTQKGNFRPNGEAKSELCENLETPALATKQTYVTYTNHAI
In short: as §2

[10] = target: rat mGlu3 (Rattus norvegicus, UniProt P31422); assay: as above; format: cell-based; conditions: 30 μM test compound
rat mGlu3, sequence (P31422 23-879): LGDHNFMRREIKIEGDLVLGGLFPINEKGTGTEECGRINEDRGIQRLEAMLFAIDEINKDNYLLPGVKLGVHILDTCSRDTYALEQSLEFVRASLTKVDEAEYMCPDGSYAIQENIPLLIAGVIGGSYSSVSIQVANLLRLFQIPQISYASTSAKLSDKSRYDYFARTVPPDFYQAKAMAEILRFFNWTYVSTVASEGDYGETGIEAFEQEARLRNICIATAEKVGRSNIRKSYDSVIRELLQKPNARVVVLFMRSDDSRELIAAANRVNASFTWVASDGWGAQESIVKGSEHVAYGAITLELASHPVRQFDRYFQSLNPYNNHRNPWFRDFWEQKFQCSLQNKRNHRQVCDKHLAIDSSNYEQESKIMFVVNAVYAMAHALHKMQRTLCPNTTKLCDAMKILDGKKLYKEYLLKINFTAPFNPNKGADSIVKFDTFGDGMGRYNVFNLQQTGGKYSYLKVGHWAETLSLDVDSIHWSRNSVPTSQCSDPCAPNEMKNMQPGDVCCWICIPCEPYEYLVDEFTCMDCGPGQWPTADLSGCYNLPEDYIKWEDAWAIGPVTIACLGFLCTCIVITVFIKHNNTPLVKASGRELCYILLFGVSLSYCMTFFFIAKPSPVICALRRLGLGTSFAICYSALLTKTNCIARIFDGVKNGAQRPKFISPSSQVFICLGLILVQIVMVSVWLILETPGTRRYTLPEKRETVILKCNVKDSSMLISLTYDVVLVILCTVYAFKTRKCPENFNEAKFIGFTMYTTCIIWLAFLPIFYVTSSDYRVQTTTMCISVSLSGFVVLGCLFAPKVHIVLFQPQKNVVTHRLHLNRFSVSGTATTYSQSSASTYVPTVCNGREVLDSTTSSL
In short: as §2

[11] = target: human mGlu6 (Homo sapiens, UniProt O15303); assay: as above; format: cell-based; conditions: 30 μM test compound
human mGlu6, sequence (O15303 25-877): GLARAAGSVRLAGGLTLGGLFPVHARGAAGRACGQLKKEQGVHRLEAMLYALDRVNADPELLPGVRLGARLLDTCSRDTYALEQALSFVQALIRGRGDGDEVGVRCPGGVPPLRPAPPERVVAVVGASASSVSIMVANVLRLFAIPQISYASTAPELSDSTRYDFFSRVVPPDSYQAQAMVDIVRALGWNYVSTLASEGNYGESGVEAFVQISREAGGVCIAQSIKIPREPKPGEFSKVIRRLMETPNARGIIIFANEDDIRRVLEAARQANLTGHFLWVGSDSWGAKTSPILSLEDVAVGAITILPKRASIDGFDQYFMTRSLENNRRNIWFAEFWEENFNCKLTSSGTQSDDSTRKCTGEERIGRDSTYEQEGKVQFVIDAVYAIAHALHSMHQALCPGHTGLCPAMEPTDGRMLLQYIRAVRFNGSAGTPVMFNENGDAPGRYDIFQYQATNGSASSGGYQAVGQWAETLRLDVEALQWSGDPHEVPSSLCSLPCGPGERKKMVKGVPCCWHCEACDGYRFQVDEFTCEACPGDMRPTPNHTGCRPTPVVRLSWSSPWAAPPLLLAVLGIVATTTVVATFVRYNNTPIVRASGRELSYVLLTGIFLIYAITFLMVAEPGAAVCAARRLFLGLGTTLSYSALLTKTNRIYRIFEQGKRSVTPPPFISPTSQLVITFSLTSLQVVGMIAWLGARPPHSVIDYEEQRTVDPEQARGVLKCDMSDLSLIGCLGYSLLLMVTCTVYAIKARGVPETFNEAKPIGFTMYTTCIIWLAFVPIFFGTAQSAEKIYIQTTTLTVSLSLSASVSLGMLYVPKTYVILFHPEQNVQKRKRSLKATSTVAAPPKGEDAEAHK
In short: as §2

[12] = target: rat mGlu1 (Rattus norvegicus, UniProt P23385); assay: Selectivity fold-shift, calcium assay in HEK293 cells expressing mGlu1; format: cell-based; conditions: 30 μM test compound
In short: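 HEK293 cells stably expressing rat mGlu1, handled as for mGlu5 cells: plated in glutamate/glutamine-free medium, loaded with 2 μM Fluo4-AM (45 min, 37 °C, pH 7.4, with probenecid). Vehicle or 30 μM test compound added, then increasing glutamate concentrations. Fluo-4 fluorescence read on FlexStation over 160 s. Concentration-response curves fit by nonlinear regression.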

[13] = target: rat mGlu7 (Rattus norvegicus, UniProt P35400); assay: Selectivity fold-shift, GIRK thallium flux in HEK/GIRK cells; format: cell-based; conditions: 30 μM test compound
rat mGlu7, sequence (P35400 35-915): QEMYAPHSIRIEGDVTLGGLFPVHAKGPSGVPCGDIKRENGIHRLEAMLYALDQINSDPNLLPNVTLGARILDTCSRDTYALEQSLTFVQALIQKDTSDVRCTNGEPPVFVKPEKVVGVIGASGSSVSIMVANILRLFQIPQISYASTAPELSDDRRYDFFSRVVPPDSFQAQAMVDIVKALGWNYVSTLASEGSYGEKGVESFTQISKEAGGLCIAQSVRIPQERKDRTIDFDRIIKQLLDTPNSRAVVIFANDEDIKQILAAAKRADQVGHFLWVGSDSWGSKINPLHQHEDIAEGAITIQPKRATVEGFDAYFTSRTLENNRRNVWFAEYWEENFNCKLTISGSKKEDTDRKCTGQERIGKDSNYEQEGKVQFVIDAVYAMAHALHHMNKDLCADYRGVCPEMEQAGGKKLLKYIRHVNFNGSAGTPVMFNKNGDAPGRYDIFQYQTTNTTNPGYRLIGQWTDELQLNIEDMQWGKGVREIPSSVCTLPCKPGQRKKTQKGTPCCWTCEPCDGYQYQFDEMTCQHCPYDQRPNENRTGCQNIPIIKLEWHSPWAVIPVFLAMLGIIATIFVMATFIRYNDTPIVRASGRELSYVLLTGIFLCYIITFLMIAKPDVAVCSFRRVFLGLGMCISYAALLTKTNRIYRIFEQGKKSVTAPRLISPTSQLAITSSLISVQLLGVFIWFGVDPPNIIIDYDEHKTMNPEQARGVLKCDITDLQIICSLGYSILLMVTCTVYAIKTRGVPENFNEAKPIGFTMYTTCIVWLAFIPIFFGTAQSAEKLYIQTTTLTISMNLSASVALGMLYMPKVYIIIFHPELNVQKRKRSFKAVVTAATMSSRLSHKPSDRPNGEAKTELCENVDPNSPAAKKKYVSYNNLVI
In short: as §2

[14] = target: T1, rat mGlu5; format: cell-based; conditions: 10 μM test compound with VU0357121 50 nM, EC20 glutamate
In short: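 Same Fluo4 calcium-flux protocol in rat mGlu5 HEK293 cells. Test compound (10 μM) or vehicle co-applied with reference mGlu5 PAM (50 nM) from one 4× solution, followed by EC20 glutamate. Fluorescence recorded 160 s. Groups compared with EC20 + PAM + vehicle control by one-way ANOVA with Dunnett's test.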

[15] = Solubility in assay; format: physicochemical; conditions: above 30 μM in assay
[16] = target: T1, rat mGlu5; format: cell-based; conditions: VU0365396 30 μM, EC20 glutamate

T1 sequence (P31424 21-1203): as the sequence (P31424 21-1203 A809V) above, with V789A counted along it

## N#Cc1cccc(C(=O)Nc2cc(-c3ccccc3)nn2-c2ccccc2)c1 [CDPPB, 3-cyano-N-(1,3-diphenyl-1H-pyrazol-5-yl)benzamide]
[1]
  intrinsic agonist activity at rmGlu5: display intrinsic agonist activity at moderate to high concentrations

## CCCCOc1ccc(C(=O)Nc2ccccc2F)cc1 [VU0040237, 4-butoxy-N-(2-fluorophenyl)benzamide]
[2]
  potentiation of response to suboptimal (EC20) glutamate: potentiated the response to glutamate at submicromolar concentrations
[3]
  EC50: 350 nM

## CNc1ncc(C#Cc2ccccc2)cn1 [MPPA, N-methyl-5-(phenylethynyl)pyrimidin-2-amine]
[1]
  intrinsic agonist activity at rmGlu5: have no effect on mGlu5 alone

## CCCCOc1ccc(C(=O)Nc2ccc(Cl)cn2)cc1 [VU0125936, 4-butoxy-N-(5-chloropyridin-2-yl)benzamide]
[2]
  potentiation of response to suboptimal (EC20) glutamate: potentiated the response to glutamate at submicromolar concentrations
[3]
  EC50: 664 nM

## O=C(Nc1ccc(Cl)cc1CN1C(=O)c2ccccc2C1=O)c1ccccc1O [CPPHA, N-{4-chloro-2-[(1,3-dioxo-1,3-dihydro-2H-isoindol-2-yl)methyl]phenyl}-2-hydroxybenzamide]
[4]
  PAM response at the A809V/rmGlu5 mutant: but not CPPHA is lost
[1]
  intrinsic agonist activity at rmGlu5: have no effect on mGlu5 alone
[5]
  PAM response at the F585I/rmGlu5 mutant: is lost

## CCCCOc1ccc(C(=O)Nc2ccc(F)cc2F)cc1 [VU0357121, 4-butoxy-N-(2,4-difluorophenyl)benzamide]
[6]
  inhibition of the effect of EC80 glutamate on mGlu5: did not inhibit the effect of glutamate on mGlu5
[7]
  modulation of agonist response (PAM activity) at mGlu2: does not have PAM activity
[8]
  modulation of agonist response (PAM activity) at mGlu8: does not have PAM activity
[2]
  potentiation of response to suboptimal (EC20) glutamate: potentiated the response to glutamate at submicromolar concentrations
[3]; versus VU0040237
  increase in potency over the HTS hit: 10 fold
[4]
  PAM response at the A809V/rmGlu5 mutant: inhibited the ability of VU0357121 to shift the glutamate concentration−response curve; also recorded: led to an inhibition of VU0357121 activity
[9]
  modulation of agonist response (PAM activity) at mGlu4: does not have PAM activity
[10]
  modulation of agonist response (PAM activity) at mGlu3: does not have PAM activity
[11]
  modulation of agonist response (PAM activity) at mGlu6: does not have PAM activity
[12]
  effect on glutamate concentration-response curve at mGlu1: weak inhibition of glutamate responses at mGlu1
[13]
  modulation of agonist response (PAM activity) at mGlu7: does not have PAM activity
[5]
  PAM response at the F585I/rmGlu5 mutant: had no effect on its function

## O=C(c1ccc(F)cc1)N1CCC[C@H](c2nc(-c3cccs3)no2)C1 [(S)-FTOPM, (S)-(4-fluorophenyl)(3-(3-(thiophen-2-yl)-1,2,4-oxadiazol-5-yl)piperidin-1-yl)methanone]
[1]
  intrinsic agonist activity at rmGlu5: display intrinsic agonist activity at moderate to high concentrations

## CCCCOc1ccc(C(=O)Nc2c(F)cccc2F)cc1 [VU0365396, 4-butoxy-N-(2,6-difluorophenyl)benzamide]
[14]
  inhibition of VU0357121 PAM activity: caused the most robust inhibition; also recorded: induces the most robust inhibition of VU0357121 effects
[15]
  solubility: limitations with solubility precluded studies with higher concentrations
[16]
  effect of VU0365396 on CPPHA-induced potentiation: had no effect on CPPHA-induced potentiation of mGlu5 responses; also recorded: has no effect on CPPHA activity
  effect of VU0365396 on the VU0357121 CRC: induced a parallel rightward shift in the VU0357121 CRC; also recorded: induces a parallel rightward shift in the VU0357121 concentration−response curve

## O=C(c1ccc(F)cc1)N1CCC[C@H](c2nc(-c3ccccn3)no2)C1 [(S)-FPOPM, (S)-(4-fluorophenyl)(3-(3-(pyridin-2-yl)-1,2,4-oxadiazol-5-yl)piperidin-1-yl)methanone]
[1]
  intrinsic agonist activity at rmGlu5: have no effect on mGlu5 alone

## O=C(Nc1cc(-c2ccccc2)nn1-c1ccccc1)c1ccc([N+](=O)[O-])cc1 [VU-29, 4-nitro-N-(1,3-diphenyl-1H-pyrazol-5-yl)benzamide, reference compound]
[4]
  PAM response at the A809V/rmGlu5 mutant: is lost
[5]
  PAM response at the F585I/rmGlu5 mutant: but not VU29 is lost

## Cc1cccc(C#Cc2ccccc2)n1 [MPEP, 2-methyl-6(phenylethynyl)pyridine, reference compound]
[6]
  inhibition of the effect of EC80 glutamate on mGlu5: blockade

## CCCOc1ccc(C(=O)Nc2ccc(Cl)cn2)cc1 [VU0001850, N-(5-chloropyridin-2-yl)-4-propoxybenzamide]
[2]
  potentiation of response to suboptimal (EC20) glutamate: potentiated the response to glutamate at submicromolar concentrations
[3]
  EC50: 1300 nM
